# Measured values of several laboratories.
# Lines come from different studies, so protocols differ.
# Fibroblast growth factor 14: Fibroblast growth factor 14 (Homo sapiens, UniProt Q92915)
# HTR1A: 5-hydroxytryptamine receptor 1A (HTR1A, Homo sapiens, UniProt P08908)
# RIOK2: Serine/threonine-protein kinase RIO2 (RIOK2, Homo sapiens, UniProt Q9BVS4)
SMILES,target,test,conditions,endpoint,result
Cc1cccc(NC(=O)Cn2cc(CO)c3ccccc32)c1,Fibroblast growth factor 14,"binding, SPR",,kon,8900 M⁻¹ s⁻¹
C[C@]1(O)CCCN(c2nc(Nc3ccc(S(=O)(=O)N[C@H]4CC[C@H](CN5CCN(c6ccc(C7CCC(=O)NC7=O)cc6F)CC5)CC4)cc3Cl)ncc2C(F)(F)F)C1 (stereo partly shown),"Leucine-rich repeat serine/threonine-protein kinase 2 (LRRK2, Homo sapiens, UniProt Q5S007, G2019S)","binding, competition with immobilised ligand",1 µM,remaining binding,12%
C1=C/COCc2cc(ccc2OCCN2CCCC2)Nc2nccc(n2)-c2cccc(c2)COC/1,"Eukaryotic translation initiation factor 2-alpha kinase 1 (EIF2AK1, Homo sapiens, UniProt Q9BQI3)",binding,0.1 µM,remaining binding,87%
CCN1/C(=C/C(C)=O)Sc2ccc(F)cc21,HTR1A,"ligand displacement, radioligand",10 µM,inhibition,1.73%
N#Cc1ccc(NC(=O)Nc2ccccc2)cc1,RIOK2,"cell-free assay, competition with immobilised ligand",25 µM,remaining binding,68%
Cc1cc(O)c(-c2ccc([C@@H](C)CN(C)C)cc2)c2c1[nH]c(=O)c1sccc12,"Serine/threonine-protein kinase TAO2 (TAOK2, Homo sapiens, UniProt Q9UL54)","enzyme activity, inhibitor",0.1 µM,inhibition,-4.37%
NC/C(=C\F)COc1cccc(Cn2c(=S)[nH]c(=O)c3[nH]cnc32)c1,HTR1A,"ligand displacement, radioligand",10 µM,inhibition,< 50%
O=c1cc(-c2ccc([N+](=O)[O-])cc2)[nH]c2c(-c3ccc(Cl)cc3)c(Cc3ccccc3)nn12,Fibroblast growth factor 14,"binding, SPR",,koff,0.00101 s⁻¹
CN(C)CCOC(=O)COc1ccc(Cl)cc1,HTR1A,"ligand displacement, radioligand","1 µM, cell membranes",inhibition,-5.33%
CC(=O)Nc1ccc(S(=O)(=O)N2CCN(CC(O)COc3ccc4ccccc4c3)CC2)cc1 (stereo not shown),Fibroblast growth factor 14,"binding, SPR",,kon,4290 M⁻¹ s⁻¹
CCCCC(=O)Nc1ccc(-c2ccc3ncn(CCC)c(=O)c3c2)cn1,"cAMP-dependent protein kinase catalytic subunit beta (PRKACB, Homo sapiens, UniProt P22694)","binding, competition with immobilised ligand",0.5 µM,remaining binding,87%
C#Cc1cnc(Nc2ccnc(CO)c2)nc1Nc1ccccc1S(C)(=O)=NC#N (stereo not shown),RIOK2,cell-free assay,1 µM,remaining signal,100%
COc1ccc2oc(-c3ccc4nc(N)oc4c3)c/c(=N\c3ccccc3NC(=O)CCN)c2c1,"Phosphatidylinositol 4-phosphate 3-kinase C2 domain-containing subunit alpha (PIK3C2A, Homo sapiens, UniProt O00443)",binding,1 µM,remaining binding,101%
